ChEMBL document CHEMBL3352487, “Synthesis, antibacterial activity, and biological evaluation of formyl hydroxyamino derivatives as novel potent peptide deformylase inhibitors against drug-resistant bacteria” (Eur J Med Chem, 2014)
In brackets after ≈: the same amount, converted by molar mass.

How the values were obtained:
Staphylococcus aureus [1] = assay: Antimicrobial activity against Staphylococcus aureus ATCC 33591 in septicemia mouse model assessed as mortality of host at 5 mg/kg administered intragastrically measured after 14 days relative to control; format: functional; details: ATCC 33591, po, 336 h, route intragastric
Method in brief: (§1)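 Septicemia model: outbred mice inoculated i.p. with a 90–100% lethal dose (5 × 10^6 CFU/mL) in 0.5 mL brain heart infusion broth with 5% mucin. Drug in 20% DMSO given intragastrically after infection at 5, 10 or 20 mg/kg, 0.1 mL. Six mice per dose; cumulative mortality over 14 days; ED50 derived.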

Staphylococcus aureus [2] = assay: Antimicrobial activity against Staphylococcus aureus ATCC 33591 in septicemia mouse model assessed as mortality of host at 10 mg/kg administered intragastrically measured after 14 days relative to control; format: functional; details: ATCC 33591, po, 336 h, route intragastric; method in brief: as §1
Escherichia coli [3] = assay: Antimicrobial activity against Escherichia coli isolate 2 after 24 hrs by broth microdilution method; format: functional; details: isolate 2, 24 h
Method in brief: (§2)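 Broth microdilution following NCCLS M7-A4; ATCC strains and clinical isolates from a provincial hospital.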

Staphylococcus aureus [4] = assay: Antimicrobial activity against Staphylococcus aureus ATCC 33591 in septicemia mouse model assessed as mortality of host at 20 mg/kg administered intragastrically measured after 14 days relative to control; format: functional; details: ATCC 33591, po, 336 h, route intragastric; method in brief: as §1
Escherichia coli [5] = assay: Antimicrobial activity against Escherichia coli isolate 1 after 24 hrs by broth microdilution method; format: functional; details: isolate 1, 24 h; method in brief: as §2
[6] = test system: Staphylococcus epidermidis; assay: Antimicrobial activity against Staphylococcus epidermidis after 24 hrs by broth microdilution method; format: functional; method in brief: as §2
Staphylococcus aureus [7] = assay: Antimicrobial activity against Staphylococcus aureus ATCC 33591 in septicemia mouse model administered intragastrically measured after 14 days; format: functional; details: ATCC 33591, po, 336 h
[8] = Fraction unbound in CD1 mouse plasma at 2 uM by equilibrium dialysis; format: ADME, cell-free
Method in brief: (§3)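 Pooled CD-1 mouse plasma spiked to 2 µM final, equilibrium dialysis in triplicate against 100 mM PBS pH 7.4, 4 h at 37 °C with rotation; matrix-matched samples acetonitrile-precipitated, LC-MS/MS with internal standards. Unbound = free/total ×100; recovery = (free+total)/pre-dialysis ×100.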

[9] = Drug recovery in CD1 mouse plasma at 2 uM by equilibrium dialysis; format: ADME, cell-free; details: read-out: Drug recovery; method in brief: as §3
[10] = Protein binding in CD1 mouse plasma at 2 uM by equilibrium dialysis; format: ADME, cell-free; details: read-out: PPB (converted)

With `CC(=O)NC[C@H]1CN(c2ccc(N3CCOCC3)c(F)c2)C(=O)O1` [LINEZOLID] the mortality at 5 mg/kg (Staphylococcus aureus [1]) was 83%, the mortality at 10 mg/kg (Staphylococcus aureus [2]) was 66% and the MIC (Escherichia coli [3]) was greater than 64 µg/mL. For the same compound, the mortality at 20 mg/kg (Staphylococcus aureus [4]) was 16%, the MIC (Escherichia coli [5]) was greater than 64 µg/mL and the MIC [6] was 0.5 µg/mL (≈ 1.48 µM). For the same compound, the ED50 (Staphylococcus aureus [7]) was 11.9 mg/kg.

With `CC(=O)CC(c1ccccc1)c1c(O)c2ccccc2oc1=O` (stereo not given) [WARFARIN] the fraction unbound at 2 µM [8] was 0.059, the recovery at 2 µM [9] was 104% and the fraction unbound at 2 µM [10] was 0.059.
